Measured values published in ChEMBL document CHEMBL1125825, “Hydrophobicity parameters for platinum complexes” (J Med Chem, 1991).

Legend:
[1] = Partition coefficient (logP); assay type: physicochemical; settings: octanol/water
How it was run: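 Octanol/water shake-flask partitioning used equal phase volumes shaken at 300 agitations/min at 37 °C. Phases were separated at various times, and Pt in each phase was measured by graphite-furnace atomic absorption. P is the octanol Pt concentration divided by the aqueous Pt concentration, reported as log P, with the mean ± range of 6-10 independent experiments.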

[2] = tested on: P388; assay: Optimal dose evaluated for antitumor activity against P388 murine leukemia cells in female DBA/2 mice.; assay type: functional, cell-based; settings: Mus musculus
How it was run: (§1)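 P388 murine leukemia model in female DBA/2 mice given 10^6 cells on day 0. A single treatment was given on day 1 with the platinum complex freshly dissolved in 0.4% Klucel. T/C is the median survival time of treated mice relative to untreated controls.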

[3] = species: Mus musculus; assay: Median survival time of treated mice with respect to untreated controls.; assay type: functional, organism-based; how it was run: as §1

Row | logP [1] | Substance | Optimal dose [2] [µmol/kg] | T/C [3] [%]
1 | -2.19 | CISPLATIN [listing 1 of 2 here] |  | 
2 |  | CISPLATIN [listing 2 of 2 here] | 27 | 200
3 | -3.36 | cis-di-amonium, di-nitarte platinum (II) [listing 1 of 2 here] |  | 
4 |  | cis-di-amonium, di-nitarte platinum (II) [listing 2 of 2 here] | 3.5 | 123
5 | 0.36 | cis-di-cyclobutyleamino,di-chloro platinum (II) [listing 1 of 2 here] |  | 
6 |  | cis-di-cyclobutyleamino,di-chloro platinum (II) [listing 2 of 2 here] | 147 | 199
7 | -0.35 | cis-di-cycloheptylamino,di-nitrate platinum (II) [listing 1 of 2 here] |  | 
8 |  | cis-di-cycloheptylamino,di-nitrate platinum (II) [listing 2 of 2 here] | 92 | 133
9 | -0.91 | cis-di-cyclohexylamino,di-nitrate platinum (II) [listing 1 of 2 here] |  | 
10 |  | cis-di-cyclohexylamino,di-nitrate platinum (II) [listing 2 of 2 here] | 97 | 173
11 | 0.81 | cis-di-cyclopentylamino, dichloro platinum (II) [listing 1 of 2 here] |  | 
12 |  | cis-di-cyclopentylamino, dichloro platinum (II) [listing 2 of 2 here] | 572 | 172
13 | -1.14 | cis-di-cyclopentyleamino,di-nitrate platinum (II) [listing 1 of 2 here] |  | 
14 |  | cis-di-cyclopentyleamino,di-nitrate platinum (II) [listing 2 of 2 here] | 51 | 193
15 | -0.32 | cis-di-isopropyleamino,dichloro platinum (II) |  | 
16 | -3.28 | cis-di-methylamino, di-nitrate platinum (II) [listing 1 of 2 here] |  | 
17 |  | cis-di-methylamino, di-nitrate platinum (II) [listing 2 of 2 here] | 26 | 161
18 | -1.68 | cis-di-methylamino,di-chloro platinum (II) [listing 1 of 2 here] |  | 
19 |  | cis-di-methylamino,di-chloro platinum (II) [listing 2 of 2 here] | 76 | 175
20 | -1.41 | cis-di-pyridinium (4-acetyle),di-nitrate platinum (II) |  | 
21 | -1.06 | cis-di-pyridinium (4-chloro),di-nitrate platinum (II) [listing 1 of 2 here] |  | 
22 |  | cis-di-pyridinium (4-chloro),di-nitrate platinum (II) [listing 2 of 2 here] | 183 | 130
23 | -0.83 | cis-di-pyridinium (4-diaminomethane),di-nitrate platinum (II) [listing 1 of 2 here] |  | 
24 |  | cis-di-pyridinium (4-diaminomethane),di-nitrate platinum (II) [listing 2 of 2 here] | 495 | 110
25 | -2.13 | cis-di-pyridinium (4-methanol),di-nitrate platinum (II) |  | 
26 | -1.59 | cis-di-pyridinium,dinitrate platinum (II) [listing 1 of 2 here] |  | 
27 |  | cis-di-pyridinium,dinitrate platinum (II) [listing 2 of 2 here] | 105 | 125
